The source made the active and inactive calls. The calls are words filed in the database; no cut-off is given here.
Experiments:
[1] = target: Glutamate NMDA receptor; Grin1/Grin2c (Rattus norvegicus, UniProt P35439+Q00961); assay: Positive allosteric modulation of recombinant rat GluN1/GluN2C receptor expressed in xenopus laevis oocyte assessed as potentiation of glutamate and glycine-induced current response at holding potential -40mV by two electrode voltage clamp method
Summary of the method: (§1)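 Two-electrode voltage clamp at -40 mV, 23°C, pH 7.4 Ba²⁺ recording solution, on Xenopus oocytes expressing rat NMDA receptors. Currents were evoked by 100 µM glutamate plus 30 µM glycine, with compound co-applied (DMSO 0.05–0.5% final). Each compound used at least 4 oocytes from at least 2 frogs.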

[2] = target: T1, Glutamate NMDA receptor; Grin1/Grin2c (Rattus norvegicus) (UniProt P35439+Q00961); assay: Positive allosteric modulation of recombinant rat GluN1/GluN2C receptor expressed in xenopus laevis oocyte assessed as potentiation of glutamate and glycine-induced current response at 30 uM at holding potential -40mV by two electrode voltage clamp method relative to control; summary of the method: as §1
[3] = target: T2, Glutamate NMDA receptor; Grin1/Grin2b (Rattus norvegicus, UniProt P35439+Q00960); assay: Positive allosteric modulation of recombinant rat GluN1/GluN2B receptor expressed in xenopus laevis oocyte assessed as potentiation of glutamate and glycine-induced current response at holding potential -40mV by two electrode voltage clamp method; summary of the method: as §1
[4] = target: Glutamate NMDA receptor; Grin1/Grin2a (Rattus norvegicus) (UniProt P35439+Q00959); assay: Positive allosteric modulation of recombinant rat GluN1/GluN2A receptor expressed in xenopus laevis oocyte co-expressing GluN2B assessed as potentiation of glutamate and glycine-induced current response at 10 uM at holding potential -40mV by two electrode voltage clamp method relative to control
[5] = target: Ionotropic glutamate receptor NMDA1/2A/2B (Rattus norvegicus) (UniProt P35439+Q00959+Q00960); assay: Positive allosteric modulation of recombinant rat GluN1/GluN2A/GluN2B receptor expressed in xenopus laevis oocyte assessed as potentiation of glutamate and glycine-induced current response at 10 uM at holding potential -40mV by two electrode voltage clamp method relative to control
Summary of the method: (§2)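 Triheteromeric GluN1/GluN2A/GluN2B receptors were expressed in oocytes using GluN2 subunits with modified intracellular domains controlling surface expression. Compound was tested at 10 µM by TEVC at -40 mV against maximally effective glutamate and glycine; n=14 oocytes.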

[6] = target: T3, Ionotropic glutamate receptor NMDA 1/2D (Rattus norvegicus) (UniProt P35439+Q62645); assay: Positive allosteric modulation of recombinant rat GluN1/GluN2D receptor expressed in xenopus laevis oocyte assessed as potentiation of glycine-induced current response at 30 uM at holding potential -40mV by two electrode voltage clamp method
[7] = target: T4, Glutamate NMDA receptor; Grin1/Grin2b (Rattus norvegicus) (UniProt P35439+Q00960); assay: Positive allosteric modulation of recombinant rat GluN1/GluN2B receptor expressed in xenopus laevis oocyte assessed as potentiation of glutamate and glycine-induced current response at 30 uM at holding potential -40mV by two electrode voltage clamp method relative to control
Summary of the method: as §1, with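 “final). […]” for “final).”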

[8] = target: T4, Glutamate NMDA receptor; Grin1/Grin2b (Rattus norvegicus); assay: Positive allosteric modulation of recombinant rat GluN1/GluN2B receptor expressed in xenopus laevis oocyte co-expressing GluN2A at 10 uM assessed as potentiation of glutamate and glycine-induced current response at holding potential -40mV by two electrode voltage clamp method relative to control; summary of the method: as §2
[9] = target: T4, Glutamate NMDA receptor; Grin1/Grin2b (Rattus norvegicus); assay: Positive allosteric modulation of recombinant rat GluN1/GluN2B receptor expressed in xenopus laevis oocyte assessed as compound concentration required to show two fold increase in glutamate and glycine-induced current response at holding potential -40mV by two electrode voltage clamp method
[10] = tested on: Mus musculus; assay: Toxicity in C57Bl/6 mouse assessed as behavioral abnormalities at 10 mg/kg, ip; assay type: organism-based; details: in vivo
Summary of the method: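 C57Bl/6 mice (30–35 g) were dosed at 10 mg/kg i.p. in 5% NMP/20% solutol/75% of 20% hydroxypropyl-β-cyclodextrin and observed for behavioral abnormalities after dosing.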

[11] = tested on: Brain; assay: Drug uptake in C57Bl/6 mouse brain at 10 mg/kg, ip after 15 to 30 mins by LC/MS/MS analysis; assay type: ADME, organism-based; details: in vivo, read-out: Drug uptake
Summary of the method: (§3)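 Male/female not stated; 30–35 g C57Bl/6 mice given 10 mg/kg i.p. at 1.25 mg/mL in 5% NMP/20% solutol/75% of 20% hydroxypropyl-β-cyclodextrin. Blood was taken by cardiac puncture into heparin and brains were collected at 0, 15, 30, 60, 120 and 240 min, three mice per time point. Plasma and brain homogenate (1:4 water) were acetonitrile-precipitated and quantified by LC-MS/MS against an 8-point duplicate standard curve.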

[12] = target: T4, Glutamate NMDA receptor; Grin1/Grin2b (Rattus norvegicus); assay: Positive allosteric modulation of recombinant rat GluN1/GluN2B receptor expressed in xenopus laevis oocyte assessed as potentiation of glutamate-induced current response at 30 uM at holding potential -40mV by two electrode voltage clamp method
[13] = Cmax in C57Bl/6 mouse plasma at 10 mg/kg, ip after 2 hrs by LC/MS/MS analysis; assay type: ADME, organism-based; design: dose 10 mg/kg, route intraperitoneal; summary of the method: as §3
[14] = Ratio of drug level in C57Bl/6 mouse brain to plasma at 10 mg/kg, ip after 4 hrs by LC/MS/MS analysis; assay type: ADME, organism-based; summary of the method: as §3
[15] = Drug uptake in C57Bl/6 mouse brain at 10 mg/kg, ip after 4 hrs by LC/MS/MS analysis; assay type: ADME, organism-based; details: read-out: Drug uptake; summary of the method: as §3
[16] = target: T1, Glutamate NMDA receptor; Grin1/Grin2c (Rattus norvegicus); assay: Positive allosteric modulation of recombinant rat GluN1/GluN2C receptor expressed in xenopus laevis oocyte assessed as potentiation of glutamate-induced current response at 30 uM at holding potential -40mV by two electrode voltage clamp method
Summary of the method: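 Rat GluN1/GluN2C (modified GluN2C) expressed from injected mRNA in Xenopus oocytes; two-electrode voltage clamp at -40 mV, 23°C, recording solution pH 7.4 (90 NaCl, 1.0 KCl, 0.5 BaCl2, 0.005 EDTA, 10 HEPES, mM). Compound coapplied with 100 µM glutamate and 30 µM glycine; final DMSO 0.05-0.5%.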

[17] = target: T3, Ionotropic glutamate receptor NMDA 1/2D (Rattus norvegicus); assay: Positive allosteric modulation of recombinant rat GluN1/GluN2D receptor expressed in xenopus laevis oocyte assessed as compound concentration required to show two fold increase in glutamate and glycine-induced current response at holding potential -40mV by two electrode voltage clamp method
[18] = target: Glutamate receptor 1 (Rattus norvegicus) (UniProt P19490); assay: Positive allosteric modulation of recombinant rat GluA1 receptor expressed in xenopus laevis oocyte assessed as potentiation of glutamate-induced current response at 30 uM at holding potential -40mV by two electrode voltage clamp method relative to glutamate
Chain of Glutamate receptor 1 (Rattus norvegicus) (P19490 whole entry): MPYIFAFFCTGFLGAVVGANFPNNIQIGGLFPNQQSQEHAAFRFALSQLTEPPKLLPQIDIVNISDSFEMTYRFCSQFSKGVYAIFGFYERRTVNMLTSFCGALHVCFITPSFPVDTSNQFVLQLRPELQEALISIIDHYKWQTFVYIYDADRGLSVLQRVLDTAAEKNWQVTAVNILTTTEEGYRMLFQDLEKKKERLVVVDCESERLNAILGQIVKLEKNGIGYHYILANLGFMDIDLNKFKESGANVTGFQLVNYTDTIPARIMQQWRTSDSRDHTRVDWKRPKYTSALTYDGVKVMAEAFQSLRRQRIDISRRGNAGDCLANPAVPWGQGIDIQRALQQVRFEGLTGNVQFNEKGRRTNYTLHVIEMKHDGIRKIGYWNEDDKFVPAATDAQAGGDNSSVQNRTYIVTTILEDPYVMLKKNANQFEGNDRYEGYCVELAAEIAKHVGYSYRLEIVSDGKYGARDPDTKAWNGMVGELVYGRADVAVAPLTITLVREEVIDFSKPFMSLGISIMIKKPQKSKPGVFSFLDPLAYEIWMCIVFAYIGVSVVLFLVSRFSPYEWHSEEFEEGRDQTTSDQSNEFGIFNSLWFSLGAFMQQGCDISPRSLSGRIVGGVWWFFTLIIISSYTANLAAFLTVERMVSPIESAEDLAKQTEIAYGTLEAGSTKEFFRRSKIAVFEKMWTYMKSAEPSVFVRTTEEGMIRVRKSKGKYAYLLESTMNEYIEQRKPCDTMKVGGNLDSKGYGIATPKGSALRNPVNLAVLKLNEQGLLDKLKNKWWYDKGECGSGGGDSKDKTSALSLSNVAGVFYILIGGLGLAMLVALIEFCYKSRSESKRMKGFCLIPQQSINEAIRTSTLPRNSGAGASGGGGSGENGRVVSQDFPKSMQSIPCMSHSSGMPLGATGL

[19] = tested on: Liver; assay: Drug level in human liver microsomes treated with (3-chlorophenyl)(6-isopropoxy-1-((4-methoxyphenoxy)methyl)-3,4-dihydroisoquinolin-2(1H)-yl)methanethione at […] measured at 30 mins by LC/MS/MS analysis; assay type: ADME, microsome; details: 0.5 h
[20] = target: Ionotropic glutamate receptor NMDA 1/2D (Rattus norvegicus, UniProt P35439+Q62645); assay: Positive allosteric modulation of recombinant rat GluN1/GluN2D receptor expressed in xenopus laevis oocyte assessed as potentiation of glutamate and glycine-induced current response at holding potential -40mV by two electrode voltage clamp method; summary of the method: as §1
[21] = target: Glutamate receptor ionotropic, kainate 2 (Rattus norvegicus) (UniProt P42260); assay: Positive allosteric modulation of recombinant rat GluK2 receptor expressed in xenopus laevis oocyte assessed as potentiation of glutamate-induced current response at 30 uM at holding potential -40mV by two electrode voltage clamp method relative to glutamate
Chain of Glutamate receptor ionotropic, kainate 2 (Rattus norvegicus) (P42260 whole entry): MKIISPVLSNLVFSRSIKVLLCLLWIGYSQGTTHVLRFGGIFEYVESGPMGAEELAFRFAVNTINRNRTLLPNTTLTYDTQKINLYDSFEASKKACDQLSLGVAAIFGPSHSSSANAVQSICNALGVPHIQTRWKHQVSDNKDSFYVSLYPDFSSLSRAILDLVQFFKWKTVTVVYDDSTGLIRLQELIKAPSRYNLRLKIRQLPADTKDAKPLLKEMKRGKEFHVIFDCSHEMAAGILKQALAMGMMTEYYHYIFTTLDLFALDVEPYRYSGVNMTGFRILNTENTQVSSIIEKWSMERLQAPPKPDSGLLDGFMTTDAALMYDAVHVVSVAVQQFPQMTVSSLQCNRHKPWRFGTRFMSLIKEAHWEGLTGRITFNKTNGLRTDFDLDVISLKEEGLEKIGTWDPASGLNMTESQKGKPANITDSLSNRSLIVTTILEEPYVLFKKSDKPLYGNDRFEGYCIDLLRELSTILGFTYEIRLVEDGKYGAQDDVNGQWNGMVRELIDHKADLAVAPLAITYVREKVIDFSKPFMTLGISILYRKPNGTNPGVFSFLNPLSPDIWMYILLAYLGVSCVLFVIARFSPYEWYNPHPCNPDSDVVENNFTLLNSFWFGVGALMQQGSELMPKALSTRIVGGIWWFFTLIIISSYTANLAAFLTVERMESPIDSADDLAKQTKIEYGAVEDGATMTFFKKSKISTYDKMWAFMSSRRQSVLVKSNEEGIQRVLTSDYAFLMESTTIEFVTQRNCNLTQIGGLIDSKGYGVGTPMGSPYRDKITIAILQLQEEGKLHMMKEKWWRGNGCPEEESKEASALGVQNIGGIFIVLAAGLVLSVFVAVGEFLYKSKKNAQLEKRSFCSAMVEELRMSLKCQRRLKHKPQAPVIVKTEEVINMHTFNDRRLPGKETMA

[22] = Ratio of drug level in C57Bl/6 mouse brain to plasma at 10 mg/kg, ip after 15 mins by LC/MS/MS analysis; assay type: ADME, organism-based; summary of the method: as §3
[23] = target: T1, Glutamate NMDA receptor; Grin1/Grin2c (Rattus norvegicus); assay: Positive allosteric modulation of recombinant rat GluN1/GluN2C receptor expressed in xenopus laevis oocyte assessed as compound concentration required to show two fold increase in glutamate and glycine-induced current response at holding potential -40mV by two electrode voltage clamp method
[24] = Drug metabolism in human liver microsomes assessed as P450 mediated drug metabolite formation by measuring parent compound half life at […] by LC/MS/MS analysis; assay type: ADME
[25] = target: T3, Ionotropic glutamate receptor NMDA 1/2D (Rattus norvegicus); assay: Positive allosteric modulation of recombinant rat GluN1/GluN2D receptor expressed in xenopus laevis oocyte assessed as potentiation of glutamate and glycine-induced current response at 30 uM at holding potential -40mV by two electrode voltage clamp method relative to control; summary of the method: as §1
[26] = Drug metabolism in human liver microsomes assessed as UGT mediated drug metabolite formation by measuring parent compound half life at […] by LC/MS/MS analysis; assay type: ADME
[27] = target: T3, Ionotropic glutamate receptor NMDA 1/2D (Rattus norvegicus); assay: Positive allosteric modulation of recombinant rat GluN1/GluN2D receptor expressed in xenopus laevis oocyte assessed as potentiation of glutamate and glycine-induced current response at 10 uM at holding potential -40mV by two electrode voltage clamp method relative to control
Summary of the method: as §1, with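 “final). […]” for “final).”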

[28] = target: T1, Glutamate NMDA receptor; Grin1/Grin2c (Rattus norvegicus); assay: Positive allosteric modulation of recombinant rat GluN1/GluN2C receptor expressed in xenopus laevis oocyte assessed as potentiation of glutamate and glycine-induced current response at 10 uM at holding potential -40mV by two electrode voltage clamp method relative to control; details: for Activity: 30 uM, in the assay text read “at 30 uM” for “at 10 uM”
Summary of the method: as §1, with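 “final). […]” for “final).”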

[29] = target: T4, Glutamate NMDA receptor; Grin1/Grin2b (Rattus norvegicus); assay: Positive allosteric modulation of recombinant rat GluN1/GluN2B receptor expressed in xenopus laevis oocyte assessed as potentiation of glutamate and glycine-induced current response at 30 uM at holding potential -40mV by two electrode voltage clamp method relative to control
[30] = target: T4, Glutamate NMDA receptor; Grin1/Grin2b (Rattus norvegicus); assay: Positive allosteric modulation of recombinant rat GluN1/GluN2B receptor expressed in xenopus laevis oocyte assessed as potentiation of glutamate and glycine-induced current response at 10 uM at holding potential -40mV by two electrode voltage clamp method relative to control; details: 30 uM, in the assay text read “at 30 uM” for “at 10 uM”
Summary of the method: as §1, with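 “final). […]” for “final).”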

[31] = target: T2, Glutamate NMDA receptor; Grin1/Grin2b
[32] = target: T1, Glutamate NMDA receptor; Grin1/Grin2c (Rattus norvegicus); assay: Positive allosteric modulation of recombinant rat GluN1/GluN2C receptor expressed in xenopus laevis oocyte assessed as potentiation of glutamate and glycine-induced current response at 30 uM at holding potential -40mV by two electrode voltage clamp method relative to control

With `CCOc1ccc(OC[C@@H]2c3ccc(OC(C)C)cc3CCN2C(=O)c2cccc(F)c2)cc1` the EC50 [1] was 3.6 µM, the Emax [2] was 128% and the EC50 [3] was 4.7 µM. It also gave an Activity [4] of 103%, an Activity [5] of 136% and an Activity [6] of 110%. It also gave an Emax [7] of 204%, an Activity [8] of 177% and a CD [9] of 40 µM.

For `COc1ccc(OCC2c3ccc(OC(C)C)cc3CCN2C(=O)c2cccc(Cl)c2)cc1` (centres undefined), the Activity [10] was “Non-Toxic”, the concentration [11] was 700 nM and the Activity [12] was “inactive”. The Cmax [13] was 1700 nM, the BPR [14] was 0.9 and the concentration at 4 h [15] was 400 nM. For the same compound, the EC50 [3] was 5.2 µM, the Activity [16] was “inactive” and the CD [17] was 4.9 µM. The Activity [18] was 106%, the Drug metabolism [19] was “Metabolite_Detected” and the EC50 [20] was 3 µM. For the same compound, the Activity [21] was 96%, the Activity [6] was “inactive” and the BPR [22] was 0.7. It also gave an Activity [7] of 195%, an Emax [7] of 202% and a CD [9] of 64 µM. The CD [23] was 4.6 µM.

With `COc1ccc(OCC2c3ccc(OC(C)C)cc3CCN2C(=S)c2cccc(Cl)c2)cc1` (centres undefined) the EC50 [1] was 0.42 µM, the Emax [2] was 225% and the EC50 [3] was 0.49 µM. It also gave a CD [17] of 0.8 µM, a t1/2 [24] of 29 min and an EC50 [20] of 0.43 µM. The Emax [7] was 213%, the Emax [25] was 229% and the CD [9] was 2.6 µM. The t1/2 [26] was 29 min and the CD [23] was 1.1 µM.

Compound `CCOc1ccc(OCC2c3ccc(OC(C)C)cc3CCN2C(=O)c2cc(Cl)cc(Cl)c2)cc1` (centres undefined) has an Activity [27] of 80%, an Activity [28] of 97% and an Activity [29] of 105%.

In the case of `CCOc1ccc(OCC2c3ccc(OC4CCCC4)cc3CCN2C(=O)c2cccc(Cl)c2)cc1` (centres undefined), the Activity [27] is reported as 193%, the Emax [27] is reported as 188% and the EC50 [1] is reported as 4.2 µM. It also gave an EC50 [3] of 4 µM, an Emax [30] of 221% and an Emax ([28]; 10 uM) of 210%. The Activity [28] was 187% and the EC50 [20] was 4.3 µM.

In the case of `NCCCNCCCCNCCCN` [SPERMINE], the EC50 [31] is reported as 100 to 200 µM.

Work on `COc1ccccc1OCC1c2ccc(OC(C)C)cc2CCN1C(=O)c1cccc(Cl)c1` (centres undefined) yielded an Activity [32] of 110%, an Activity [27] of 99% and an Activity [29] of 108%.
